Results on eight molecules are retold here after article PMC4944838 (Molecular cell, 2013).

In one assay the target is T1, Rad4-BRCT1,2 (Schizosaccharomyces pombe, UniProt P32372).
T1 sequence (P32372 1-186 limits assumed): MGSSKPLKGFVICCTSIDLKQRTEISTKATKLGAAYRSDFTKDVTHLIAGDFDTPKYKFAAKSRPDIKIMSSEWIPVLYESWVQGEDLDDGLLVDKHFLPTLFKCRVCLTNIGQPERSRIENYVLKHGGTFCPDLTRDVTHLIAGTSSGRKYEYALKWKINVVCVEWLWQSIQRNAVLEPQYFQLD
Nature of the assay: Co-crystallisation with Rad4-BRCT1,2. Format: binding, S. pombe. The conditions noted are these: co-crystal X-ray structure. An outline of the steps:
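S. pombe Rad4 BRCT1,2 construct expressed in E. coli and purified by affinity tags and conventional column chromatography. Crystals of protein and complexes grown by hanging-drop vapour diffusion. Diffraction data collected from single crystals on a home source or synchrotron. Structures phased by molecular replacement and refined.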

For assay [1], the target named is Rad4-BRCT1,2 (BRCT1,2 segment of S. pombe Rad4^TopBP1) (S. pombe) (UniProt P32372). Nature of the assay: fluorescence polarisation. On the technique in general: Polarisation of emitted light reports the rotation of a fluorescent probe.
In assay [2] the target is Rad4-BRCT1,2 K151E (S. pombe) (UniProt P32372). As to the kind of experiment: fluorescence polarisation.
The target of assay [3] is Rad4-BRCT1,2 K56E (S. pombe) (UniProt P32372). Nature of the assay: fluorescence polarisation.
The target of assay [4] is Rad4-BRCT3,4 (BRCT3,4 segment of S. pombe Rad4^TopBP1) (S. pombe) (UniProt P32372). As to the kind of experiment: fluorescence polarisation.
Sequence of Rad4-BRCT3,4 (BRCT3,4 segment of S. pombe Rad4^TopBP1) (S. pombe) (P32372 291-494): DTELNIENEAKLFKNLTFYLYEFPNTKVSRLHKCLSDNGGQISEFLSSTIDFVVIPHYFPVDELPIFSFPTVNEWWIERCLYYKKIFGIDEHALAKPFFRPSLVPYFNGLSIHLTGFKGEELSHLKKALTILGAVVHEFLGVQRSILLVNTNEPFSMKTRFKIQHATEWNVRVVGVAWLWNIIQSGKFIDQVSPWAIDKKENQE
The target in the next assay is T2, Rad4-BRCT1,2 K151E (S. pombe, UniProt P32372 1-186, K151E).
T2 sequence: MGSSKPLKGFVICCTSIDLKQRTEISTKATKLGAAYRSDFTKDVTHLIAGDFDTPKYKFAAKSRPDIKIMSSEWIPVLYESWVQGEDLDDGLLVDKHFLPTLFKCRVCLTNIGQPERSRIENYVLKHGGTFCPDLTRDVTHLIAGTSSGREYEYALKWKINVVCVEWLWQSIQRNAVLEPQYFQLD
As to the kind of experiment: fluorescence polarisation.

Another assay has as its target T3, Rad4-BRCT1,2 K56E (S. pombe, UniProt P32372 1-186, K56E).
T3 sequence: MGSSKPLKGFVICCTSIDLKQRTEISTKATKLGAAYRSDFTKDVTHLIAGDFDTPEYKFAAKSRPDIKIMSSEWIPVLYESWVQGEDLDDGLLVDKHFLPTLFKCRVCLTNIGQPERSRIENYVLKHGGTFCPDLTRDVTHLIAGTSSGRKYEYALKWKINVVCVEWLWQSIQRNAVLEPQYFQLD
Nature of the assay: fluorescence polarisation.

Where no end group is shown, it is not given here. [ ]: non-standard residue; d: D form. pT = C[C@@H](OP(=O)(O)O)[C@H](N)C(=O)O

In general, Kd refers to the constant that tells how readily two partners part at equilibrium.

For 184 – Val Pro Glu pThr Val – 188, the “site occupancy in co-crystal structure with Rad4-BRCT1,2 (in words)” value on Rad4-BRCT1,2 is given as “peptide molecules bound to both BRCT domains”.
Same read-out and setting: the entry for “232 – Val Glu Ser pThr Pro – 236 [Crb2 phosphopeptide (residues 229-241)]” is “only the BRCT2 site was occupied”.
Turning to “Crb2 peptide phosphorylated on both Thr215 and Thr235 (fluorescence polarisation)”, the Kd in assay [1] turned out to be 1970 nM.
In the case of “Crb2-pThr187 phosphopeptide, fluorescently labelled”, the figures for the Kd in assay [1], in assay [2] and in assay [3] were 500 nM, 400 nM and 2200 nM, respectively.
Molecule “Rad9 C-terminal tail peptide phosphorylated on Ser423” showed a Kd in assay [4] of 8600 nM.
Turning to “Rad9 C-terminal tail peptide phosphorylated on Thr412”, the Kd in assay [4] came to 1900 nM.
Same read-out and setting: the value for “Rad9 C-terminal tail peptide phosphorylated on Thr412 and Ser423” was 6400 nM.
As for RVES[pT]PPAFLP (also: fluorescein label, site not given here) [Crb2-pThr235 phosphopeptide, fluorescently labelled], the results for the Kd with Rad4-BRCT1,2 K151E and with Rad4-BRCT1,2 K56E were 59000 nM and 11700 nM, respectively.
